Assay results from publication PMC3131463 (Journal of medicinal chemistry, 2011).
“And” between values parts separate entries of the source, which are not always exact repeats. Identical values can stand only once.

What was measured:
[1] = tested on: LPS-induced NO production in RAW 264 macrophage cells; assay: Suppression of LPS-induced NO production in RAW 264.7 macrophage cells; type: cell-based
human whole blood = assay: Agonism / hemolysis in human whole blood; type: cell-based; settings: up to 1 mM
Procedure, shortened: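 Human whole blood from healthy consenting donors, anticoagulated with lepirudin (final 50 µg/mL), was added to tubes holding test compound or PBS with Ca2+/Mg2+. It was preincubated 5–10 min at 37 °C, then given E. coli 0111:B4 ultra-pure LPS (100 ng/mL) or endotoxin-free PBS and rotated 2 h at 37 °C. EDTA (final 10 mM) was added, and plasma TNF-α, IL-8 and IL-6 were measured by singleplex Bio-plex.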

MDR1-MDCK monolayer = assay: MDR1-MDCK permeability assay; type: in vitro ADME; settings: 5 µM, apical to basolateral and basolateral to apical
[2] = Metabolic stability in human liver microsomes; type: in vitro ADME
Procedure, shortened: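 Test compound (1 µM, <0.25% DMSO) was incubated at 37 °C with human liver microsomal protein (0.5 mg/mL). Cofactors were added to start reactions at 0, 10, 20, 30 and 60 min, with a 5 µM testosterone positive control. NADPH addition was confirmed by fluorimetry. Compound-to-internal-standard peak-area ratio was read by LC-MS/MS without a standard curve. CLint = elimination rate constant / protein concentration.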

[3] = Metabolic stability in human liver S9 fractions; type: in vitro ADME
Procedure, shortened: (§1)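 Test compound (1 µM, <0.25% DMSO) was incubated at 37 °C with pooled liver S9 protein (1 mg/mL) and 1 mM each of NADPH, UDPGA, PAPS and GSH. Cofactors were added to start reactions at 0, 10, 20, 30 and 60 min, with testosterone and 7-hydroxycoumarin (20 µM each) as positive controls. Depletion was followed by LC-MS/MS peak-area ratio to internal standard, without a standard curve. CLint = k/P.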

[4] = Metabolic stability in rat liver S9 fractions; type: in vitro ADME
Procedure, shortened: as §1

CYP1A2 = biological target: T1, CYP1A2 (Homo sapiens, UniProt P05177); assay: CYP IC50 in human liver microsomes, CYP1A2; type: in vitro ADME
T1 sequence (P05177 1-516): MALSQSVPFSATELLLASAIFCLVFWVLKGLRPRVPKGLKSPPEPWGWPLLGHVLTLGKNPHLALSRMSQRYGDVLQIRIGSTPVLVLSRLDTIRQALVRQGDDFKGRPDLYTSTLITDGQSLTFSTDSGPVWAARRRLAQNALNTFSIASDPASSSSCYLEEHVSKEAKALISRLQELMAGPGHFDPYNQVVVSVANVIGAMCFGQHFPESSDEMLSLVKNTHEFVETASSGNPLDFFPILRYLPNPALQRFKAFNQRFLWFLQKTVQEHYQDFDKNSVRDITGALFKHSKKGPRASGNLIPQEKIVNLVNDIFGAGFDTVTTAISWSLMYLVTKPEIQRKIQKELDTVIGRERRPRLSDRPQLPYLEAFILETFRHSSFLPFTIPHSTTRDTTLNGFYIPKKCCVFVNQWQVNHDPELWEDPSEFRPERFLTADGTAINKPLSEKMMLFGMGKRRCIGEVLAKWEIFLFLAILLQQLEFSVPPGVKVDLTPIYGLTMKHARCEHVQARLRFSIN
Procedure, shortened: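 Test compound was run at eight concentrations (0–100 µM), with α-naphthoflavone as positive control. Protein was precipitated and acetaminophen formation measured by LC-MS/MS. IC50 came from a sigmoidal nonlinear regression fit.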

PKC-γ = PKC-γ (Homo sapiens, UniProt P05129); assay: KinaseSeeker kinase profiling, PKC-γ; type: binding; settings: read-out: inhibition of PKC-γ (most inhibited kinase)
[5] = tested on: AKT1, CAMK1, DDR2, GSK-3α, MAPK1, MET, PAK1, PDGFRB, PIM1, PKC-γ, PLK4, and SRC; assay: KinaseSeeker kinase profiling, panel of 12 kinases; type: binding; settings: at respective RAW264.7 IC50 concentrations (1j 28 µM, 1s 16 µM)
MARK1 = MARK1 (Homo sapiens, UniProt Q9P0L2); assay: KinaseSeeker kinase profiling, MARK1; type: binding; settings: read-out: inhibition of MARK1 (most inhibited kinase)
Chain of MARK1 (Q9P0L2 whole entry, species assumed): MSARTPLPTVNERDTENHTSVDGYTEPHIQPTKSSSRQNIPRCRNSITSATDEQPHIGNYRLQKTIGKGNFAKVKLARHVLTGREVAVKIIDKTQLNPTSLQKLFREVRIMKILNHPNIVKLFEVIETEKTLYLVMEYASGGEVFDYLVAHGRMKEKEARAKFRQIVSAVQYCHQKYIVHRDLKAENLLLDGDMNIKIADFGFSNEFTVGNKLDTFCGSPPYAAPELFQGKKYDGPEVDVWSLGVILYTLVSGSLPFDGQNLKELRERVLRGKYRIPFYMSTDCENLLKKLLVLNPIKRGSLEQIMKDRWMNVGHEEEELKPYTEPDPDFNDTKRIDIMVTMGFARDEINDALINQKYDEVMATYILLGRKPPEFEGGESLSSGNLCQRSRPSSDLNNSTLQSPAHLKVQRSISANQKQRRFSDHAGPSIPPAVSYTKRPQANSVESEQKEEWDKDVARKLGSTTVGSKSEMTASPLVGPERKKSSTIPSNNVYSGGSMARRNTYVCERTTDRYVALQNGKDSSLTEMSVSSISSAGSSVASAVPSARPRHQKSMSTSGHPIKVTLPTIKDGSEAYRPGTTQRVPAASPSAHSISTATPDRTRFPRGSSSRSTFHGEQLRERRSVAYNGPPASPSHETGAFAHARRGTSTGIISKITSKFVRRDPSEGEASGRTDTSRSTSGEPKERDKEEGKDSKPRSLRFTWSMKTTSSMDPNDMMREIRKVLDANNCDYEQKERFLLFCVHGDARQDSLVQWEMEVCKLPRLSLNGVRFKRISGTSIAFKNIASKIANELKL

| Structure (SMILES) | suppression of NO signaling (in words) [1] | agonistic effects with respect to cytokine release or hemolysis (human whole blood) | activity retained by the majority of the kinases [5] | maximal inhibition of any kinase of the panel [5] | other results |
| --- | --- | --- | --- | --- | --- |
| Cc1nn(Cc2ccccc2)c(C)c1CN(C)CC(O)COc1ccccc1 (stereo not drawn) [1a, 1-(((1-benzyl-3,5-dimethyl-1H-pyrazol-4-yl)methyl)(methyl)amino)-3-phenoxypropan-2-ol] | ineffective at suppressing NO signaling | no agonistic effects |  |  |  |
| CCOc1ccc(OCC(O)CN(C)Cc2c(C)nn(Cc3ccccc3OC)c2C)cc1 (stereo not drawn) [1g] | no detectable NO suppression |  |  |  |  |
| CCOc1ccc(OCC(O)CN(C)Cc2c(C)nn(Cc3ccccc3Cl)c2C)cc1 (stereo not drawn) [1j, 1-(((1-(2-chlorobenzyl)-3,5-dimethyl-1H-pyrazol-4-yl)methyl)(methyl)amino)-3-(4-ethoxyphenoxy)propan-2-ol] |  | no agonistic effects | > 95% | ≤ 27% | brain-blood barrier permeability classification (MDR1-MDCK monolayer): high; microsomal CLint [2]: > 700 µL/min/mg; microsomal CLint at 1 µM [3]: 300 µL/min/mg; microsomal CLint [4]: > 350 µL/min/mg; IC50 (CYP1A2): > 100 µM; inhibition at 28 µM (PKC-γ): 22.4% |
| Cc1nn(Cc2ccccc2Cl)c(C)c1CN(C)CC(O)COc1ccc(Cl)cc1 (stereo not drawn) [1s] |  |  | > 95% and 95% | ≤ 27% | inhibition at 16 µM (MARK1): 26.7% |
